Experimental data reported in ChEMBL document CHEMBL4316599, “Synthesis, in vitro and in vivo biological evaluation of substituted 3-(5-imidazo[2,1-b]thiazolylmethylene)-2-indolinones as new potent anticancer agents” (Eur J Med Chem, 2019).
Calls of active or inactive are those of the source. The rule behind the calls is not given here.

How the values were obtained:
[1] = test system: HT-29; experiment: Cell cycle arrest in human HT-29 cells assessed as accumulation of cells at G2/M phase after 24 hrs by propidium iodide staining-based flow cytometric analysis; format: functional
Summary of the method: (§1)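 Cells exposed to a range of concentrations for 24 h (HeLa at 5×10^5 cells), then fixed in ice-cold 70% ethanol. Lysis buffer with RNase A and 0.1% Triton X-100 was applied before PI staining. DNA content was read by flow cytometry and G1/S/G2/M fractions taken from DNA histograms. Mean ± SEM of two independent experiments.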

[2] = test system: A549; experiment: Induction of apoptosis in human A549 cells at 25 nM after 24 to 48 hrs by Annexin V-FITC/propidium iodide staining-based flow cytometric analysis; format: functional, cell-based
Summary of the method: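 A549 cells treated 24 or 48 h at 12.5–100 nM, then double-stained with annexin-V-FITC and PI. Phosphatidylserine exposure was read by flow cytometry. Mean ± SEM of three independent experiments.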

[3] = target: T1, Tubulin (Bos taurus) (UniProt Q6B856+Q862L2+Q862F3); experiment: Inhibition of [3H]colchicine binding to bovine brain tubulin at 5 uM after 20 mins relative to control
Summary of the method: (§2)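 Reaction mixtures held 1 μM tubulin, 5 μM [³H]colchicine and test compound at 5 or 50 μM. Read-out was percent inhibition of colchicine binding.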

[4] = test system: K562; experiment: Cell cycle arrest in human K562 cells assessed as mitotic index at 5 times IC50 by Giemsa staining-based assay (reference value: 3%); format: functional
[5] = test system: B16-BL6; experiment: Antitumor activity mouse B16-BL6 cells implanted in C57BL/6 mouse assessed tumor growth inhibition at 15 mg/kg, ip dosed every other day for 18 days relative to control; format: functional; conditions: 432 h, read-out: TGI
Summary of the method: (§3)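 Syngeneic allograft: C57BL/6 mice, six weeks old, given 2.5×10^5 BL6-B16 or E0771 cells subcutaneously in the dorsolateral flank in PBS. Dosing began at about 100 mm³. Test compound or reference was given intraperitoneally every other day in 50 μL DMSO, with DMSO vehicle controls. Tumor volume was compared with the vehicle group, 5 animals per group, mean ± SEM, by 2-way ANOVA with Bonferroni correction.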

[6] = test system: Prostatic carcinoma cell; experiment: Cytotoxicity against human prostate cancer cells after 48 hrs by SRB assay; format: functional
Summary of the method: (§4)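 NCI-60 screen: single-dose pass at 10^-5 M, then a five-concentration assay from 10^-9 to 10^-4 M (highest 100 μM). Exposure was 48 h under standard NCI protocols. GI50, TGI and LC50 were derived per cell line and averaged by subpanel. Repeated tests are the mean of two experiments.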

[7] = target: T1, Tubulin (Bos taurus); experiment: Inhibition of [3H]colchicine binding to bovine brain tubulin at 50 uM after 20 mins relative to control; summary of the method: as §2
[8] = test system: B16-BL6; experiment: Growth inhibition of mouse B16-BL6 cells after 72 hrs by MTT assay; format: functional; conditions: B16-BL6, 72 h
Summary of the method: (§5)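 Murine BL6-B16 melanoma and EO771 breast tumor cells were exposed to compound for 72 h. GI50 is reported ± error.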

[9] = Toxicity in C57BL/6 mouse implanted with mouse E0771 cells assessed as effect on body weight at 7.5 to 15 mg/kg, ip dosed every day for 20 days; format: organism-based; conditions: in vivo, 480 h, in the assay text read “every other day” for “every day”
Summary of the method: (§6)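 C57BL/6 mice, six weeks old, received 2.5×10^5 BL6-B16 or E0771 cells s.c. in the dorsolateral flank in PBS. Dosing began once tumours reached about 100 mm³: 7.5 or 15 mg/kg i.p. every other day in 50 μL DMSO. Vehicle and CA-4P 30 mg/kg served as controls. Body weight was monitored, with 5 animals per group.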

[10] = Cytotoxicity against human COLON cells after 48 hrs by SRB assay; format: functional; summary of the method: as §4
[11] = test system: K562; experiment: Cytotoxicity against human K562 cells after 48 hrs by SRB assay; format: functional, cell-based
[12] = test system: HeLa; experiment: Cell cycle arrest in human HeLa cells assessed as increase in cyclin B1 expression at 50 nM after 24 hrs by Western blot analysis; format: functional, cell-based
Summary of the method: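 HeLa cells treated 24 h, washed in ice-cold PBS and lysed on ice 30 min. Lysates were spun at 15000 x g, 4 °C. 10 µg protein run on SDS-PAGE and blotted to PVDF. Blots were blocked in 5% BSA overnight at 4 °C and probed 2 h at room temperature. Detection by HRP-secondary and ECL, with bands normalized to β-actin as fold of untreated. Three independent experiments, one-way ANOVA/Dunnett.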

[13] = test system: HeLa; experiment: Cell cycle arrest in human HeLa cells assessed as accumulation of cells at G2/M phase after 24 hrs by propidium iodide staining-based flow cytometric analysis; format: functional; summary of the method: as §1
[14] = test system: Leukemia cell; experiment: Cytotoxicity against human leukemia cells after 48 hrs by SRB assay; format: functional; summary of the method: as §4
[15] = test system: A549; experiment: Cell cycle arrest in human A549 cells assessed as accumulation of cells at G2/M phase at 50 nM after 24 hrs by propidium iodide staining-based flow cytometric analysis relative to control; format: functional; summary of the method: as §1
[16] = test system: K562; experiment: Cytotoxicity against human K562 cells after 16 hrs by SRB assay; conditions: K562, 16 h
[17] = test system: HeLa; experiment: Cell cycle arrest in human HeLa cells assessed as accumulation of cells at G2/M phase at 50 nM after 24 hrs by propidium iodide staining-based flow cytometric analysis relative to control; format: functional; summary of the method: as §1
[18] = test system: HT-29; experiment: Cell cycle arrest in human HT-29 cells assessed as reduction in accumulation of cells at S phase up to 1000 nM after 24 hrs by propidium iodide staining-based flow cytometric analysis; format: functional; summary of the method: as §1
[19] = test system: K562; experiment: Cell cycle arrest in human K562 cells assessed as mitotic index at 10 times IC50 by Giemsa staining-based assay (reference value: 3%); format: functional
[20] = test system: E0771; experiment: Growth inhibition of mouse E0771 cells after 72 hrs by MTT assay; format: functional; conditions: E0771, 72 h; summary of the method: as §5
[21] = test system: NSCLC; experiment: Cytotoxicity against human NSCLC cells after 48 hrs by SRB assay; format: functional; summary of the method: as §4
[22] = test system: Breast carcinoma cell; experiment: Cytotoxicity against human breast cancer cells after 48 hrs by SRB assay; format: functional; summary of the method: as §4
[23] = test system: E0771; experiment: Antitumor activity mouse E0771 cells implanted in C57BL/6 mouse assessed tumor growth inhibition at 7.5 mg/kg, ip dosed every other day for 20 days relative to control; format: functional; conditions: 480 h, read-out: TGI; summary of the method: as §3
[24] = Toxicity in C57BL/6 mouse implanted with mouse B16-BL6 cells assessed as effect on body weight at 7.5 to 15 mg/kg, ip dosed every day for 18 days; format: organism-based; conditions: in vivo, 432 h, in the assay text read “every other day” for “every day”; summary of the method: as §6
[25] = test system: HeLa; experiment: Induction of mitochondrial membrane depolarization in human HeLa cells at 250 to 500 nM after 6 to 48 hrs by JC-1 staining-based assay; format: functional, cell-based; conditions: TDE = time-dependent effect
Summary of the method: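 HeLa cells treated at 250-500 nM for 6, 12, 24 or 48 h, then stained with JC-1. Percentage of cells with low mitochondrial membrane potential measured by flow cytometry. Mean ± SEM of three independent experiments.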

[26] = test system: Melanoma cell line; experiment: Cytotoxicity against human melanoma cells after 48 hrs by SRB assay; format: functional; summary of the method: as §4
[27] = read-out: LC50 (the source's name)

For O=C1Nc2c(ccc3ccccc23)C1=Cc1c(-c2ccncc2)nc2sccn12, the Activity [1] was “Dose-dependent effect”, the Activity [2] was “Active” and the inhibition [3] was 25%. For the same molecule, the Activity [4] was 35%, the inhibition in vivo at 15 mg/kg [5] was 29.4% and the GI50 [6] was 0.02 µM. For the same molecule, the TGI [6] was 55.9 µM, the CC50 [6, 27] was 80.1 µM and the inhibition [7] was 51%. The GI50 [8] was 0.305 µM, the Activity [9] was “Non-Toxic” and the GI50 [10] was 0.03 µM. For the same molecule, the TGI [10] was 39.9 µM, the CC50 [10, 27] was 77 µM and the Activity [11] was “Dose-dependent effect”. For the same molecule, the Activity [12] was “Active”, the Activity [13] was “Dose-dependent effect” and the GI50 [14] was 0.03 µM. For the same molecule, the TGI [14] was 79.5 µM, the Activity [15] was over 80% and the IC50 [16] was 0.03 µM. For the same molecule, the Activity [17] was over 80%, the Activity [18] was “Active” and the Activity [19] was 58%. For the same molecule, the GI50 [20] was 0.015 µM, the GI50 [21] was 11.1 µM and the LC50 [21] was 97.9 µM. It also gave a TGI [21] of 79.9 µM, a GI50 [22] of 0.04 µM and an LC50 (concentration killing 50% of cells) [22] of 99 µM. The TGI [22] was 71.3 µM, the inhibition in vivo at 7.5 mg/kg [23] was 51.8% and the Activity [24] was “Non-Toxic”. For the same molecule, the Activity [25] was “Tde”, the GI50 [26] was 7.16 µM and the TGI [26] was 72.9 µM. For the same molecule, the CC50 [26, 27] was 95.3 µM.
